# Results: the RNAGym collection of RNA variant scans (doi:10.1038/s41586-018-0170-7)
# B1: tRNA (parent)
# chain: GUUCCGUUGGCGUAAUGGUAACGCGUCUCCCUCCUAAGGAGAAGACUGCGGGUUCGAGUCCCGUACGGAACG
# Variants of: B1
# Assay: yeast fitness, log relative to wild type (ln ratio); higher = fitter; tRNA-Arg(CCU), competitive growth, 37 C, 1 M NaCl
# How it was run: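 Fitness is the natural log of each genotype's generations divided by the wild type's. Generations were derived as OD-scaled log2 output/input frequency from 125 bp paired-end Illumina counts, weighting replicates by inverse variance. Pools of the tRNA-Arg(CCU) variant library, on a HIS3 centromeric plasmid in BY4742 lacking the chromosomal gene, grew ~6.5 generations (~26.5 h) in SC-HIS 1M NaCl at 37 °C after 4 generations in SC-HIS at 30 °C.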
row,Variant,yeast fitness (ln)
1,G1A U2C G6U C27U C66U A70U,-0.176
2,G1A C27U A43C C46U A70U,-0.203
3,G6A A43C C66U A70U,-0.204
4,U2G G6A C46U,-0.0244
5,U2C G6U C27U C66U A69G A70U,-0.378
6,G1A U2G G6A C27U C66A A70G,-0.296
7,U2G A43C C46U C66A A69G A70U,-0.0871
8,G6A C46U C66A A70G,-0.117
9,U2C G6A A43C C46U A69G A70G C71U,-0.101
10,G6A A70U C71U,-0.14
11,U2C C27U A43C C66A A70G C71U,-0.111
12,G6A A43C C66U A69G A70U,-0.3
13,G1A U2C G6A C46U C66A A70U C71U,-0.102
14,G1A G6A A43C C46U A69G A70U,-0.283
15,G1A U2G G6U C27U A43C A70U,-0.338
16,G6U C46U C66U A69G A70G,-0.275
17,U2C G6U C27U C66U C71U,-0.265
18,C46U C66U A69G C71U,-0.396
19,U2G G6A A43C C66A C71U,-0.347
20,G1A U2C G6A A70G,-0.0946
21,G1A A43C C46U C66U A69G A70G,-0.222
22,U2G G6U C66A A70U,0.00254
23,U2C G6U C46U C71U,-0.0792
24,U2C G6A A43C C46U C66U A69G A70U C71U,-0.319

row,Variant,yeast fitness (ln)
1,A43C C46U A69G A70U C71U,-0.273
2,G6A C46U A70U,-0.237
3,U2G G6U C27U A43C C46U C66U A69G C71U,-0.375
4,G1A U2G G6A C27U C46U C66A A70G C71U,-0.282
5,G1A G6A A43C C46U A69G A70G,-0.251
6,G1A U2G C27U A43C C46U A69G A70U C71U,-0.399
7,C66U A70U,-0.0848
8,G1A G6A C46U C66U A70U,-0.0452
9,G1A U2G A43C C66U A69G A70U C71U,-0.472
10,G1A U2G G6U C46U A70G,-0.282
11,G1A U2C G6A C27U C46U C66U C71U,-0.348
12,U2C G6U,-0.00207
13,G1A U2G G6A C27U A43C C46U A69G C71U,-0.283
14,G1A U2C G6A C27U C46U C66U A70U,-0.0971
15,U2G G6A C27U C66A A70G C71U,-0.149
16,G1A U2G G6A C27U A70G C71U,-0.336
17,U2C A43C C66U A69G A70G C71U,-0.23
18,U2G G6U C27U C66U A69G A70U C71U,-0.439
19,U2C G6A C27U A43C C46U C66U A69G A70G C71U,-0.0764
20,U2G C27U A69G,-0.0592
21,G1A U2C C27U C46U A69G C71U,-0.192
22,G1A G6U A69G C71U,-0.186
23,G1A C46U A69G A70U C71U,-0.359
24,G6U A43C A70U C71U,-0.287

row,Variant,yeast fitness (ln)
1,G6A A43C C46U C66U A70U C71U,-0.268
2,G1A G6U A43C,-0.192
3,G6U A43C C71U,-0.253
4,G1A U2C G6A C66U A70G C71U,-0.0113
5,G6A C27U C66U A70U C71U,-0.312
6,U2C C27U A43C C66U A69G A70G C71U,-0.288
7,G6U C27U C66A A70G,-0.0711
8,G1A C66U A70U C71U,-0.212
9,G1A C27U A43C C66U A70G,-0.333
10,G1A U2G G6A C27U A43C C46U A70U C71U,-0.307
11,G1A U2G C46U A69G A70G C71U,-0.457
12,A43C C66A A69G A70G C71U,-0.159
13,G1A U2C A43C C46U A69G A70U,-0.0156
14,G1A C27U A70G C71U,-0.11
15,G1A G6A C27U C66U A69G A70U,-0.324
16,G1A U2C A69G A70U C71U,-0.321
17,G1A U2C C27U A43C C46U C66U C71U,-0.241
18,G1A U2C C46U C66U A69G A70G C71U,-0.0168
19,U2G G6A A43C A70U C71U,-0.169
20,U2G C46U A70G C71U,-0.284
21,U2C G6U C46U C66A A69G A70U C71U,-0.185
22,G1A C27U C46U C66U A69G A70U C71U,-0.504
23,G6A C46U C66A A70U C71U,-0.211
24,U2G G6U A43C C66A A70U C71U,-0.43

row,Variant,yeast fitness (ln)
1,G1A G6U C27U A43C C46U A70U C71U,-0.318
2,U2C C66A A69G A70G,-0.0883
3,U2G C66A C71U,-0.108
4,G1A U2G G6A C46U A70G C71U,-0.245
5,U2G C46U C66U,-0.0936
6,G1A U2G G6U C27U A43C C46U A69G A70U,-0.463
7,G6A C27U A43C C46U C66U A69G A70U C71U,-0.447
8,G1A U2G C27U C46U C66A A70U C71U,-0.185
9,G1A U2C C46U C66U A69G A70G,-0.127
10,G1A U2C G6A C46U A69G A70G C71U,-0.0541
11,U2G G6A C46U C66A A69G A70G C71U,-0.193
12,G1A G6A C66A A70G C71U,-0.267
13,G1A U2G C27U C46U C66U A69G A70U,-0.265
14,U2G G6A C46U C66A A70U,-0.059
15,A43C C46U C66A A70U C71U,-0.128
16,U2G G6U C27U A43C,-0.107
17,U2C G6U A43C C46U C66U A70U C71U,-0.254
18,U2G C71U,-0.0549
19,G1A U2G C27U A43C A69G C71U,-0.37
20,G1A G6A C27U C46U C66U A69G A70U,-0.468
21,G1A U2G C46U C71U,-0.25
22,G6A C27U A43C C66U,-0.0646
23,G6A C46U C66A A70G C71U,-0.169
24,U2C G6U A43C A69G A70G,-0.143

row,Variant,yeast fitness (ln)
1,U2G G6A C27U A43C A69G A70U C71U,-0.502
2,G1A C27U C66U A69G A70G,-0.211
3,U2G G6A A43C C66A A70G C71U,-0.198
4,U2G C66U A69G A70G,-0.151
5,G1A U2C G6U C66U A70U,-0.153
6,G6U C46U C66U A69G,-0.376
7,U2G G6U A43C C66A A70U,-0.0132
8,U2C G6A C27U A43C C66U A69G A70G,-0.0511
9,G1A U2G G6U A43C A69G A70G C71U,-0.439
10,U2C G6U C66A A69G A70U C71U,-0.487
11,G1A U2G G6U C46U C66A A70U,-0.234
12,G1A U2G G6A C46U A70U C71U,-0.559
13,G1A U2C G6A C27U C46U C66U A69G A70G,-0.364
14,G6U C46U C66A A69G,-0.0364
15,G1A U2G C46U A69G C71U,-0.0958
16,U2C C27U A43C C46U C66U A70U,-0.115
17,U2C A43C C46U C66A A70U,-0.0333
18,G6U C27U C46U C66U A70G,-0.207
19,G1A U2G C66A A70U,-0.0922
20,G6A A43C C66A A70G C71U,-0.275
21,G6A C27U A43C C46U C66U,-0.0283
22,G1A U2G C27U A43C C46U C66A A69G A70G C71U,-0.269
23,G6A C46U,-0.0181
24,U2C C46U C66A A70U,0.075

row,Variant,yeast fitness (ln)
1,G1A U2C G6U C46U C66A A70U,-0.184
2,G1A U2C G6U,-0.00557
3,C46U C66U,-0.000909
4,G1A U2G A43C C66U A69G A70U,-0.287
5,G1A G6A A43C C46U C66U A69G A70G,-0.184
6,C46U A69G A70U C71U,-0.138
7,G1A U2C G6U A70G,-0.113
8,U2G C27U C66U A69G A70U C71U,-0.433
9,U2C C46U A70G C71U,-0.00238
10,U2G G6U C27U C46U C66U A69G A70U,-0.238
11,G1A C27U A43C C46U A70G C71U,-0.153
12,G1A U2G A43C C66A A70U C71U,-0.396
13,G1A C27U A43C A70U,-0.329
14,U2C G6U C66A A70U,0.0021
15,U2C C27U A69G C71U,-0.102
16,G6U A43C C46U C66A A69G A70U C71U,-0.314
17,U2G G6U C46U A69G C71U,-0.129
18,U2G G6A C27U A43C,-0.0726
19,G6A C27U A70U,-0.17
20,G1A U2C G6U C46U C66A A69G A70U,0.0136
21,G1A U2C G6A C27U A43C C46U A69G A70U,-0.132
22,U2G G6A C27U A43C C71U,-0.197
23,G6U C27U A43C C46U C66A A69G,-0.0652
24,G1A U2G C27U C46U C66U A69G A70G,-0.231

row,Variant,yeast fitness (ln)
1,U2C G6U C27U A43C A69G A70G,-0.242
2,U2G G6U C27U A43C C46U C66U A69G A70U,-0.374
3,U2G A43C A70G C71U,-0.123
4,G1A U2G A43C C46U C66U A69G C71U,-0.404
5,C27U A69G,-0.0417
6,G6U A70G C71U,-0.153
7,U2C A43C C46U C66A A70G C71U,-0.0245
8,G1A U2G C27U A43C C66U A70G C71U,-0.383
9,G1A G6A C27U A43C C46U A69G A70G C71U,-0.374
10,U2C C27U A43C A69G A70G C71U,-0.0704
11,G1A U2C G6U A43C A69G A70G C71U,-0.268
12,U2C G6U C27U A43C C46U C66A C71U,-0.17
13,G1A U2G G6U A70G C71U,-0.256
14,G1A G6U C27U C66A,-0.254
15,G1A G6U C27U C46U C66U A69G C71U,-0.595
16,U2G G6A C27U C46U C66U A70U C71U,-0.158
17,G1A G6U C46U A69G A70G,-0.203
18,U2G C27U C46U A70U,-0.00918
19,U2G C27U A43C C46U A69G A70G C71U,-0.132
20,G1A U2G G6U C46U C66A A69G A70U C71U,-0.227
21,G6A A43C A69G A70U C71U,-0.429
22,C27U C46U C66U A69G A70G,-0.197
23,G1A G6A C27U A43C C46U C71U,-0.247
